The subject of this assay is HEp-2 viability, luminescence (CellTiter-Glo). The assay is described as follows: HEp-2 cell cytotoxicity, dose response, cytotoxicity control for RSV inhibitor project, CellTiter-Glo luminescence, synthesized compounds, set 3 (AID 492968). Put shortly: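 Test system: HEp-2 cells; Amount: 10,595 cells/well; Medium: complete DMEM/F12 medium adjusted to pH 7.5; Doses: eight twofold dilutions, 50 to 0.39 µM final, 0.5% DMSO; Schedule: compound exposure of 6 days at 37 °C, 5% CO2; Signal: CellTiter-Glo luminescence for cell viability; Read-out: CC50 from 0–100-bounded four-parameter fit; Replicates: triplicate.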
Regarding `Cc1ccccc1NC(=O)[C@@H]1CCCN1S(=O)(=O)c1cccc2cccnc12`, the cytotoxic concentration (CC50) (usually the concentration giving 50% cytotoxicity) is 45 µM.

In the case of `Cc1cc(C)cc(NC(=O)[C@@H]2CCCN2S(=O)(=O)c2cccc3cccnc23)c1`, the 50% cytotoxic concentration (CC50) was 31.6 µM.

Consider `Cc1ccc(NC(=O)[C@@H]2CCCN2S(=O)(=O)c2cccc3cccnc23)cc1`, for which the CC50 was 27.1 µM.

(Values after PubChem BioAssay AID492968 (Southern Research Specialized Biocontainment Screening …, 2010).)
